Data on one compound can be found in ChEMBL document CHEMBL4406804, “Discovery of a Potent Steroidal Glucocorticoid Receptor Antagonist with Enhanced Selectivity against the Progesterone and Androgen Receptors (OP-3633)” (J Med Chem, 2019).

One data set addresses T1, Progesterone receptor (Homo sapiens, UniProt P06401).
T1 sequence (P06401 whole entry): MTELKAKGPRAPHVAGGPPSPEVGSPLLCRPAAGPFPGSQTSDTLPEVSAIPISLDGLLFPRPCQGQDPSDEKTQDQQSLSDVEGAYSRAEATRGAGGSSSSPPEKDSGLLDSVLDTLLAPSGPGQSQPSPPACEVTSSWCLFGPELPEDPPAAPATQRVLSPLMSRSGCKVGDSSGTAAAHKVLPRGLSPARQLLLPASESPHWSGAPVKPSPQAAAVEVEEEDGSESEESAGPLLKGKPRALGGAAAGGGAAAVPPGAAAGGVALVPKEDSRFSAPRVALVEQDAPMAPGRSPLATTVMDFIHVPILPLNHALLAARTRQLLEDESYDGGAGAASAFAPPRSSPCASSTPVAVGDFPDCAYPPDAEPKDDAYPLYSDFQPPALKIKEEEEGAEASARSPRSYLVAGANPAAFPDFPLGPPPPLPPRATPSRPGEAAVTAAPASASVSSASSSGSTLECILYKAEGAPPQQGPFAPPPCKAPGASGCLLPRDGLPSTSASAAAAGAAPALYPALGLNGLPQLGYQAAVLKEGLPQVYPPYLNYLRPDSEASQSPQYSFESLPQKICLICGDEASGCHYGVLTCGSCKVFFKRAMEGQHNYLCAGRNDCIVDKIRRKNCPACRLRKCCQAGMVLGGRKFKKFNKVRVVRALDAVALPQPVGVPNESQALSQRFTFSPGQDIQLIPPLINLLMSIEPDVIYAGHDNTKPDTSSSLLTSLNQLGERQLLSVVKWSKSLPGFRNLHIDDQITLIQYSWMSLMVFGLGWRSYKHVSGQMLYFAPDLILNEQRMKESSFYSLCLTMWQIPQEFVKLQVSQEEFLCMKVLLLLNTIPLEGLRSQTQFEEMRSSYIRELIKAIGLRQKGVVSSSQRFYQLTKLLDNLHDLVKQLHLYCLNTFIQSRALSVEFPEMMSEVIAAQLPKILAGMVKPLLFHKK
Put plainly: Antagonist activity at human progesterone receptor expressed in CHO-K1 cells harboring firefly luciferase gene after 20 hrs by One-Glo luciferase reporter gene assay. Format: cell-based. An outline of the steps:
(§1)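 Cell-based luciferase reporter assays for GR, AR and PR, run in agonist and antagonist modes. Potency and Emax are averages of at least two determinations, reported with SD.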
A general note: In a reporter assay the amount or activity of a reporter protein is the signal.

Data set [1] concerns the target T2, Progesterone receptor (Homo sapiens) (UniProt P06401).
T2 sequence (whole entry): T1 sequence (P06401 whole entry)
The experiment in a line: Agonist activity at human progesterone receptor expressed in CHO-K1 cells harboring firefly luciferase gene after 20 hrs by One-Glo luciferase reporter gene assay. The class given is cell-based. An outline of the steps: as §1

The target of the next data set is CYP3A4 (Homo sapiens, UniProt P08684). Put plainly: Inhibition of CYP3A4 (unknown origin) at 10 uM using midazolam as substrate relative to control. The class given is ADME. The conditions noted are these: probe midazolam.
The target in the next data set is T3, Glucocorticoid receptor (Homo sapiens, UniProt P04150).
T3 sequence (P04150 whole entry): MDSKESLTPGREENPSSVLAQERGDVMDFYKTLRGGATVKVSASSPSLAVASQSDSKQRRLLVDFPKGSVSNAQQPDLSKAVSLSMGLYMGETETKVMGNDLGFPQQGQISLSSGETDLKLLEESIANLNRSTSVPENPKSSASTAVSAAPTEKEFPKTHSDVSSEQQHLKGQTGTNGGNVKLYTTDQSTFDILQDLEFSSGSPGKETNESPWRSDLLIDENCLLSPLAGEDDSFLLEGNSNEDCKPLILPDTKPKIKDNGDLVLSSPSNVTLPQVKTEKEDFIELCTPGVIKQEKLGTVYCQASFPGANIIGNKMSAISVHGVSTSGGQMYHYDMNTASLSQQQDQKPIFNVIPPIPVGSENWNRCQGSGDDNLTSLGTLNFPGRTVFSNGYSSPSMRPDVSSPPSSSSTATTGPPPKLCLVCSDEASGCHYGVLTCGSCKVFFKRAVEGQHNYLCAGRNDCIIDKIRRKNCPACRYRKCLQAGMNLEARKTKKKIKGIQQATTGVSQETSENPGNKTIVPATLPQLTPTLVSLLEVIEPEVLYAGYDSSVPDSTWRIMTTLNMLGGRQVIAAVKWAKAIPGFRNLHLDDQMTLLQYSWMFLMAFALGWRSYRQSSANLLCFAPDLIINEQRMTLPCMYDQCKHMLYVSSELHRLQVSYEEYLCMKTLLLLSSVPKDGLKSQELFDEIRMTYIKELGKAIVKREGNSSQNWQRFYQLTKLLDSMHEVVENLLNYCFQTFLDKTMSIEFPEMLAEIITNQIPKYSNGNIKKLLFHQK
Put plainly: Antagonist activity at human glucocorticoid receptor expressed in CHO-K1 cells assessed as inhibition of glucocorticoid receptor-dexamethasone coactivator protein-protein interaction incubated for 24 hrs by bioluminescence assay. Format: cell-based.

Data set [2] in a line: Clearance in rat at 0.5 mg/kg, iv. The conditions noted are these: in vivo. The class given is ADME, organism-based. An outline of the steps: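 Rat PK study. The iv dose of 0.5 mg/kg was given in 10% DMSO, 70% PEG 400 and 20% water. The oral dose of 5 mg/kg was given in 5% DMSO / 95% of 0.2% Tween 80 in 0.25% CMC, adjusted to pH 4 for one compound. Read-outs were CL, Vss, iv t1/2, F, Cmax and AUC.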

Data set [3] in a line: Clearance in dog at 0.5 mg/kg, iv. The conditions noted are these: in vivo. Format: ADME, organism-based, Canis lupus familiaris.
Data set [4] can be described thus: Volume of distribution at steady state in dog at 0.5 mg/kg, iv. Format: ADME, organism-based, Canis lupus familiaris. Particulars: in vivo, read-out: Vdss.
Data set [5] can be described thus: Half-life in dog at 0.5 mg/kg, iv. Format: ADME, organism-based, Canis lupus familiaris. The conditions noted are these: in vivo.
A short description of data set [6]: Clearance in mini-pig at 0.5 mg/kg, iv. Format: ADME, organism-based, Sus scrofa domesticus. Particulars: in vivo.
A short description of data set [7]: Solubility of compound in fasted state simulated gastric fluid at pH 1.2. Format: physicochemical.
A short description of data set [8]: Solubility of compound in PBS at pH 7.4. Format: physicochemical.
The nature of data set [9]: Solubility of compound in fasted state simulated intestinal fluid at pH 6.5. Format: physicochemical.
In data set [10] the test system is Mus musculus. The experiment in a line: In vivo antagonist activity at glucocorticoid receptor in tumor of human HCC1806 cells xenografted in hsd:athymic Nude-Foxn1nu mouse assessed as reduction in cortisol-stimulated FKBP5 mRNA expression at 150 mg/kg, po administered as single dose via gavage and measured at 6 hrs post cortisol addition by qRT-PCR analysis (reference value: 2.3 to 4). Format: functional. Summed up:
(§2)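 HCC1806 TNBC xenograft tumors in mice. Cortisol 5 mg/kg given orally as a bolus to activate GR. The compound was given as a single oral gavage dose of 150 mg/kg, with vehicle controls. Tumors were collected 3 and 6 h after cortisol, and FKBP5 mRNA was measured by RT-qPCR relative to vehicle. n = 3 mice/group. One-way ANOVA with Dunnett's test versus vehicle.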
In general terms: In xenograft studies the graft and the host belong to different species.

Data set [11] has as its system Mus musculus. Put plainly: In vivo antagonist activity at glucocorticoid receptor in tumor of human HCC1806 cells xenografted in hsd:athymic Nude-Foxn1nu mouse assessed as reduction in cortisol-stimulated FKBP5 mRNA expression at 150 mg/kg, po administered as single dose via gavage and measured at 3 hrs post cortisol addition by qRT-PCR analysis (reference value: 2.3 to 4). The class given is functional. An outline of the steps: as §2

A short description of data set [12]: Toxicity in female rat assessed as effect on body weight at 250 mg/kg/day, po administered once daily via gavage for 14 days. Format: organism-based. The conditions noted are these: in vivo, 336 h.

The structures appear in SMILES notation. ≈ marks a conversion by molar mass, not a printed value. Calls of active or inactive are those of the source.

Sequence of CYP3A4 (P08684 whole entry): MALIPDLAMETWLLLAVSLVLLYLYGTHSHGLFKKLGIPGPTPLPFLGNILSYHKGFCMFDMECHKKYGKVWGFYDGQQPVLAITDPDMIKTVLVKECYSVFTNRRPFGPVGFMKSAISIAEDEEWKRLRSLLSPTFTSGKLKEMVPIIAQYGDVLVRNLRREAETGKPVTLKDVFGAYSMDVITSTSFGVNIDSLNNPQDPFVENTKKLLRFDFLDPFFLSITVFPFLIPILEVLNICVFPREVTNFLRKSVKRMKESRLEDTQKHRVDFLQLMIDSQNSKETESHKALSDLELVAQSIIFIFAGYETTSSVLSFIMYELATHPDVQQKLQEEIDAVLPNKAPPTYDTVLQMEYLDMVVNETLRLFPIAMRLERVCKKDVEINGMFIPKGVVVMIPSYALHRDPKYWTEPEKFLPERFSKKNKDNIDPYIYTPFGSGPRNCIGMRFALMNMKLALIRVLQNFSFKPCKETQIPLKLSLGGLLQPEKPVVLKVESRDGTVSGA

As usually defined, the IC50 is the concentration needed to halve the response being measured. The inhibition is the relative decrease from the control value, in per cent. Read a high inhibition as a strong effect. As a reminder, the clearance is the rate of elimination divided by the concentration. The term half-life denotes the time needed for the level to fall by half in the phase considered. Low readings indicate rapid decline, high ones slow decline. The term solubility denotes the dissolved amount per volume that the medium holds. Read a high solubility as a readily soluble substance. `CC#C[C@]1(O)CC[C@H]2[C@@H]3CCC4=CC(=O)CC[C@]4(C)[C@H]3[C@@H](c3ccc(N(C)C)cc3)C[C@@]21C`: the IC50 against Progesterone receptor was determined as 1140 nM; on Glucocorticoid receptor, 16 nM. Moreover, the agonist activity result in data set [1] was “inactive”. In addition, the inhibition at 10 µM against CYP3A4 was 34%. The clearance in data set [2] is 51.7 mL/min/kg; in data set [3], 10.2 mL/min/kg; in data set [6], 12.5 mL/min/kg. Also, in [4], the Vd was 8.32 L/kg. In data set [5], this compound gave a half-life of 16.2 h. In addition, the figures for the solubility in data set [7], in data set [8] and in data set [9] were 1130 µM (≈ 504 µg/mL), 20.6 µM (≈ 9.18 µg/mL) and 59.5 µM (≈ 26.5 µg/mL), respectively. Also, the figures for the “fold change (FC)” value in the data set on Mus musculus [10] and in the data set with Mus musculus [11] were 2.3 and 2.8, respectively. For the same compound, in data set [12], the Activity result is given as “Non-Toxic”.
